These results are taken from ChEMBL document CHEMBL1156663, “11-Hydroxymonocerin from the plant endophytic fungus Exserohilum rostratum” (J Nat Prod, 2008).

Molecules are shown by their SMILES.

For one assay, the system named is Plasmodium falciparum. Briefly: Antimalarial activity against multidrug-resistant Plasmodium falciparum K1. In kind it is functional, organism-based. The method in brief:
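In vitro microculture radioisotope assay against P. falciparum K1 (multidrug-resistant), parasites maintained in continuous culture; IC50 determined, dihydroartemisinin run as positive control.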

A further assay has as its system BT-474. Briefly: Cytotoxicity against human BT474 cells at 20 ug/mL by MTT assay. Type of assay: functional, cell-based.
For a further assay, the system named is CHAGO. Briefly: Cytotoxicity against human CHAGO cells at 20 ug/mL by MTT assay. Type of assay: functional, cell-based. A general note: Tetrazolium assays rely on reduction of a dye to a coloured formazan, in cell work by metabolically active cells.
The next assay concerns HepG2. The assay can be described thus: Cytotoxicity against human HepG2 cells at 20 ug/mL by MTT assay. In kind it is functional, cell-based.
In the next assay the test system is KATO3. Briefly: Cytotoxicity against human KATO3 cells at 20 ug/mL by MTT assay. In kind it is functional, cell-based.
The next assay has as its system SW-620. Briefly: Cytotoxicity against human SW620 cells at 20 ug/mL by MTT assay. Type of assay: functional, cell-based.

As a reminder, the IC50 is the concentration that inhibits the measured activity by half. A lower IC50 goes with greater potency in that assay. Turning to `CCC[C@@H]1C[C@@H]2OC(=O)c3c(cc(OC)c(OC)c3OC(C)=O)[C@@H]2O1`, in the assay with Plasmodium falciparum, the IC50 amounted to 0.82 µM. Besides, the Activity result in the assay on BT-474, in the assay on CHAGO, in the assay with HepG2, in the assay with KATO3 and in the assay with SW-620 was “Not toxic” in each case.

As for `CC[C@@H](O)[C@@H]1C[C@@H]2OC(=O)c3c(cc(OC)c(OC)c3O)[C@@H]2O1`, in the assay on Plasmodium falciparum, half-maximal inhibition (IC50) was put at 7.7 µM. For the same molecule, the Activity entry with BT-474, in the assay with CHAGO, with HepG2, with KATO3 and with SW-620 was “Not toxic” each time.

For `CCC[C@H]1C[C@H]2OC(=O)c3c(cc(OC)c(OC)c3O)[C@H]2O1` [MONOCERIN], the IC50 with Plasmodium falciparum was 0.68 µM. Also, the Activity entry in the assay with BT-474, with CHAGO, with HepG2, in the assay on KATO3 and in the assay with SW-620 was “Not toxic” in each case.

The molecule `CC[C@@H](OC(C)=O)[C@@H]1C[C@@H]2OC(=O)c3c(cc(OC)c(OC)c3OC(C)=O)[C@@H]2O1` yielded an IC50 in the assay with Plasmodium falciparum of 9.1 µM. Besides, the Activity result in the assay on BT-474, with CHAGO, with HepG2, with KATO3 and in the assay on SW-620 was “Not toxic” each time.
